Measured values published in ChEMBL document CHEMBL1137781, “Synthesis and preclinical evaluation of novel PET probes for P-glycoprotein function and expression” (J Med Chem, 2009).

Assays:
[1] = Biodistribution in Wistar rat medulla at 11+/-2 MBq, iv after 80 mins; type: ADME, organism-based, Medulla of organ; details: in vivo
Procedure, shortened: (§1)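 Male Wistar rats (12 h light/dark, chow ad libitum) were fitted with a femoral arterial cannula under isoflurane. They were pretreated via tail vein with saline, cyclosporin A (50 mg/kg), or nonradioactive tracer compound (15 mg/kg; 10 mg/mL in saline with 35% ethanol). The 11C tracer was then given via penile vein, followed by 76 min microPET. Animals were then terminated; excised tissues were weighed and gamma-counted with decay correction. Values are SUVs (tissue MBq/g × body weight g / injected MBq).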

[2] = Biodistribution in Wistar rat parietal/temporal/occipital cortex at 11+/-2 MBq, iv after 80 mins; type: ADME, organism-based; details: in vivo; procedure, shortened: as §1
Pons [3] = assay: Biodistribution in Wistar rat pons at 11+/-2 MBq, iv after 80 mins; type: ADME, organism-based; details: in vivo
Striatum [4] = assay: Biodistribution in Wistar rat striatum at 11+/-2 MBq, iv after 80 mins; type: ADME, organism-based; details: in vivo
Bone [5] = assay: Biodistribution in Wistar rat bone at 11+/-2 MBq, iv after 80 mins; type: ADME, organism-based, Bone element; details: in vivo
Colon = assay: Biodistribution in Wistar rat colon at 11+/-2 MBq, iv after 80 mins; type: ADME, organism-based; details: in vivo; procedure, shortened: as §1
Duodenum = assay: Biodistribution in Wistar rat duodenum at 11+/-2 MBq, iv after 80 mins; type: ADME, organism-based; details: in vivo; procedure, shortened: as §1
[6] = Biodistribution in Wistar rat fat at 11+/-2 MBq, iv after 80 mins; type: ADME, organism-based, Adipose tissue; details: in vivo; procedure, shortened: as §1
Ileum [7] = assay: Biodistribution in Wistar rat ileum at 11+/-2 MBq, iv after 80 mins; type: ADME, organism-based; details: in vivo; procedure, shortened: as §1
Liver = assay: Biodistribution in Wistar rat liver at 11+/-2 MBq, iv after 80 mins; type: ADME, organism-based; details: in vivo; procedure, shortened: as §1
Lung [8] = assay: Biodistribution in Wistar rat lung at 11+/-2 MBq, iv after 80 mins; type: ADME, organism-based; details: in vivo; procedure, shortened: as §1
Muscle tissue [9] = assay: Biodistribution in Wistar rat muscle at 11+/-2 MBq, iv after 80 mins; type: ADME, organism-based; details: in vivo; procedure, shortened: as §1
Pancreas [10] = assay: Biodistribution in Wistar rat pancreas at 11+/-2 MBq, iv after 80 mins; type: ADME, organism-based; details: in vivo; procedure, shortened: as §1
Plasma [11] = assay: Biodistribution in Wistar rat plasma at 11+/-2 MBq, iv after 80 mins; type: ADME, organism-based; details: in vivo
Procedure, shortened: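 Male Wistar rats under isoflurane with saline pretreatment via tail vein. Carbon-11 tracer (8–15 MBq, saline-diluted) was given via the penile vein. After the 76 min microPET list-mode scan, the anesthetized animals were killed and blood collected. Plasma was separated by centrifugation (5 min, 1000g), weighed, and gamma-counted with decay correction. Results are given as SUV (tissue MBq/g × body weight/injected dose).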

Cerebellum = assay: Biodistribution in 15 mg/kg unlabeled 6,7-dimethoxy-2-(3-(5-methoxy-3,4-dihydronaphthalen-1(2H)-ylidene)propyl)-1,2,3,4-tetrahydroisoquinoline pretreated Wistar rat cerebellum at 13+/-2 MBq, iv after 80 mins; type: ADME, organism-based; set-up: dose 15 mg/kg, route intravenous; details: in vivo
Procedure, shortened: (§2)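 Male Wistar rats given saline or unlabeled compound via tail vein: 15 mg/kg, dissolved at 10 mg/mL in saline with 35% ethanol. [11C] tracer (8-15 MBq) then given via penile vein. After microPET scanning the anesthetized rats were killed. Tissues were excised and weighed, and blood was spun for plasma and cell fraction. γ counting with decay correction. Results as SUV (tissue MBq/g × body weight/injected dose).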

[12] = Biodistribution in 15 mg/kg unlabeled 6,7-dimethoxy-2-(3-(5-methoxy-3,4-dihydronaphthalen-1(2H)-ylidene)propyl)-1,2,3,4-tetrahydroisoquinoline pretreated Wistar rat parietal/temporal/occipital cortex at 13+/-2 MBq, iv after 80 mins; type: ADME, organism-based; set-up: dose 15 mg/kg, route intravenous; details: in vivo; procedure, shortened: as §2
Pons [13] = assay: Biodistribution in 15 mg/kg unlabeled 6,7-dimethoxy-2-(3-(5-methoxy-3,4-dihydronaphthalen-1(2H)-ylidene)propyl)-1,2,3,4-tetrahydroisoquinoline pretreated Wistar rat pons at 13+/-2 MBq, iv after 80 mins; type: ADME, organism-based; set-up: dose 15 mg/kg, route intravenous; details: in vivo; procedure, shortened: as §2
Striatum [14] = assay: Biodistribution in 15 mg/kg unlabeled 6,7-dimethoxy-2-(3-(5-methoxy-3,4-dihydronaphthalen-1(2H)-ylidene)propyl)-1,2,3,4-tetrahydroisoquinoline pretreated Wistar rat striatum at 13+/-2 MBq, iv after 80 mins; type: ADME, organism-based; set-up: dose 15 mg/kg, route intravenous; details: in vivo; procedure, shortened: as §2
Bone [15] = assay: Biodistribution in 15 mg/kg unlabeled 6,7-dimethoxy-2-(3-(5-methoxy-3,4-dihydronaphthalen-1(2H)-ylidene)propyl)-1,2,3,4-tetrahydroisoquinoline pretreated Wistar rat bone at 13+/-2 MBq, iv after 80 mins; type: ADME, organism-based, Bone element; set-up: dose 15 mg/kg, route intravenous; details: in vivo; procedure, shortened: as §2
Heart = assay: Biodistribution in 15 mg/kg unlabeled 6,7-dimethoxy-2-(3-(5-methoxy-3,4-dihydronaphthalen-1(2H)-ylidene)propyl)-1,2,3,4-tetrahydroisoquinoline pretreated Wistar rat heart at 13+/-2 MBq, iv after 80 mins; type: ADME, organism-based; set-up: dose 15 mg/kg, route intravenous; details: in vivo; procedure, shortened: as §2
Ileum [16] = assay: Biodistribution in 15 mg/kg unlabeled 6,7-dimethoxy-2-(3-(5-methoxy-3,4-dihydronaphthalen-1(2H)-ylidene)propyl)-1,2,3,4-tetrahydroisoquinoline pretreated Wistar rat ileum at 13+/-2 MBq, iv after 80 mins; type: ADME, organism-based; set-up: dose 15 mg/kg, route intravenous; details: in vivo; procedure, shortened: as §2
Kidney = assay: Biodistribution in 15 mg/kg unlabeled 6,7-dimethoxy-2-(3-(5-methoxy-3,4-dihydronaphthalen-1(2H)-ylidene)propyl)-1,2,3,4-tetrahydroisoquinoline pretreated Wistar rat kidney at 13+/-2 MBq, iv after 80 mins; type: ADME, organism-based; set-up: dose 15 mg/kg, route intravenous; details: in vivo; procedure, shortened: as §2
Lung [17] = assay: Biodistribution in 15 mg/kg unlabeled 6,7-dimethoxy-2-(3-(5-methoxy-3,4-dihydronaphthalen-1(2H)-ylidene)propyl)-1,2,3,4-tetrahydroisoquinoline pretreated Wistar rat lung at 13+/-2 MBq, iv after 80 mins; type: ADME, organism-based; set-up: dose 15 mg/kg, route intravenous; details: in vivo; procedure, shortened: as §2
Muscle tissue [18] = assay: Biodistribution in 15 mg/kg unlabeled 6,7-dimethoxy-2-(3-(5-methoxy-3,4-dihydronaphthalen-1(2H)-ylidene)propyl)-1,2,3,4-tetrahydroisoquinoline pretreated Wistar rat muscle at 13+/-2 MBq, iv after 80 mins; type: ADME, organism-based; set-up: dose 15 mg/kg, route intravenous; details: in vivo; procedure, shortened: as §2
Pancreas [19] = assay: Biodistribution in 15 mg/kg unlabeled 6,7-dimethoxy-2-(3-(5-methoxy-3,4-dihydronaphthalen-1(2H)-ylidene)propyl)-1,2,3,4-tetrahydroisoquinoline pretreated Wistar rat pancreas at 13+/-2 MBq, iv after 80 mins; type: ADME, organism-based; set-up: dose 15 mg/kg, route intravenous; details: in vivo; procedure, shortened: as §2
Plasma [20] = assay: Biodistribution in 15 mg/kg unlabeled 6,7-dimethoxy-2-(3-(5-methoxy-3,4-dihydronaphthalen-1(2H)-ylidene)propyl)-1,2,3,4-tetrahydroisoquinoline pretreated Wistar rat plasma at 13+/-2 MBq, iv after 80 mins; type: ADME, organism-based; set-up: dose 15 mg/kg, route intravenous; details: in vivo; procedure, shortened: as §2
[21] = Biodistribution in 15 mg/kg unlabeled 6,7-dimethoxy-2-(3-(5-methoxy-3,4-dihydronaphthalen-1(2H)-ylidene)propyl)-1,2,3,4-tetrahydroisoquinoline pretreated Wistar rat red blood cells at 13+/-2 MBq, iv after 80 mins; type: ADME, organism-based, Erythrocyte; set-up: dose 15 mg/kg, route intravenous; details: in vivo; procedure, shortened: as §2
Brain = assay: Biodistribution in Wistar rat brain at 11+/-2 MBq, iv after 56 mins; type: ADME, organism-based; details: in vivo
Plasma [22] = assay: Biodistribution in Wistar rat plasma at 11+/-2 MBq, iv after 60 mins; type: ADME, organism-based; details: in vivo, 1 h
Procedure, shortened: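 Male Wistar rats under isoflurane with a femoral arterial cannula; saline pretreatment via tail vein. Carbon-11 tracer (8–15 MBq, diluted in saline) injected into the penile vein during microPET. 14 arterial samples were drawn from 15 s to 60 min, plasma was separated by centrifugation, and radioactivity was gamma-counted. Results are given as SUV (tissue MBq/g × body weight/injected dose).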

[23] = Biodistribution in Wistar rat bulbus olfactorius at 11+/-2 MBq, iv after 80 mins; type: ADME, organism-based, Olfactory bulb; details: in vivo

COc1cc2c(cc1OC)CN(CC/C=C1\CCCc3c(O[11CH3])cccc31)CC2
SUV [1]: 0.46 | SUV [2]: 0.65 | SUV (Pons [3]): 0.6 | SUV (Striatum [4]): 0.46 | SUV (Bone [5]): 0.78 | SUV (Colon): 1.85 | SUV (Duodenum): 3.06 | SUV [6]: 0.35 | SUV (Ileum [7]): 1.94 | SUV (Liver): 1.75 | SUV (Lung [8]): 1.34 | SUV (Muscle tissue [9]): 0.52 | SUV (Pancreas [10]): 4.02 | SUV (Plasma [11]): 0.49 | SUV (Cerebellum): 0.4 | SUV [12]: 0.43 | SUV (Pons [13]): 0.5 | SUV (Striatum [14]): 0.4 | SUV (Bone [15]): 0.81 | SUV (Heart): 0.68 | SUV (Ileum [16]): 0.91 | SUV (Kidney): 1.3 | SUV (Lung [17]): 2.13 | SUV (Muscle tissue [18]): 0.45 | SUV (Pancreas [19]): 2.73 | SUV (Plasma [20]): 0.56 | SUV [21]: 0.3 | SUV (Brain): 0.88 | SUV (Plasma [22]): 0.49 | SUV [23]: 0.64
